Results published in ChEMBL document CHEMBL1121529, “Synthesis of [82Br]bromperidol and preliminary tissue distribution studies in the rat” (J Med Chem, 1980).

How the values were obtained:
Parameters in all cases: dose 0.2 mg/kg, route intravenous
Rattus norvegicus [1] = assay: Tested for the tissue distribution of Br activity at 60 min in kidney following intravenous injection in rat at the dose of 0.2 mg/kg; type: ADME, organism-based; conditions: in vivo, 1 h
In short: (§1)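 Male Sprague-Dawley rats (300-320 g, fed ad libitum) anesthetized with sodium pentobarbital 45 mg/kg, then given an iv bolus into the jugular vein of 19-22 µCi (0.2 mg/kg) [82Br]bromperidol in propylene glycol-ethanol-water (40:20:40), pH 4. Rats serially sacrificed by cardiac puncture. Organs counted 100 s at ~12 000 cpm with decay correction. Values are % dose/g, mean and SD of three.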

Rattus norvegicus [2] = assay: Tested for the tissue distribution of Br activity at 15 min in lungs following intravenous injection in rat at the dose of 0.2 mg/kg; type: ADME, organism-based, Lung; conditions: in vivo, 0.25 h; in short: as §1
Rattus norvegicus [3] = assay: Tested for the tissue distribution of Br activity at 45 min in lung following intravenous injection in rat at the dose of 0.2 mg/kg; type: ADME, organism-based; conditions: in vivo, 0.75 h; in short: as §1
Rattus norvegicus [4] = assay: Tested for the tissue distribution of Br activity at 15 min in blood following intravenous injection in rat at the dose of 0.2 mg/kg; type: ADME, organism-based; conditions: in vivo, 0.25 h; in short: as §1
Rattus norvegicus [5] = assay: Tested for the tissue distribution of Br activity at 60 min in liver following intravenous injection in rat at the dose of 0.2 mg/kg; type: ADME, organism-based; conditions: in vivo, 1 h; in short: as §1
Rattus norvegicus [6] = assay: Tested for the tissue distribution of Br activity at 45 min in brain following intravenous injection in rat at the dose of 0.2 mg/kg; type: ADME, organism-based; conditions: in vivo, 0.75 h; in short: as §1
Rattus norvegicus [7] = assay: Tested for the tissue distribution of Br activity at 120 min in kidney following intravenous injection in rat at the dose of 0.2 mg/kg; type: ADME, organism-based; conditions: in vivo, 2 h; in short: as §1
Rattus norvegicus [8] = assay: Tested for the tissue distribution of Br activity at 60 min in brain following intravenous injection in rat at the dose of 0.2 mg/kg; type: ADME, organism-based; conditions: in vivo, 1 h; in short: as §1
Rattus norvegicus [9] = assay: Tested for the tissue distribution of Br activity at 15 min in kidney following intravenous injection in rat at the dose of 0.2 mg/kg; type: ADME, organism-based; conditions: in vivo, 0.25 h; in short: as §1
Rattus norvegicus [10] = assay: Tested for the tissue distribution of Br activity at 45 min in kidney following intravenous injection in rat at the dose of 0.2 mg/kg; type: ADME, organism-based; conditions: in vivo, 0.75 h; in short: as §1
Rattus norvegicus [11] = assay: Tested for the tissue distribution of Br activity at 30 min in liver following intravenous injection in rat at the dose of 0.2 mg/kg; type: ADME, organism-based; conditions: in vivo, 0.5 h; in short: as §1
Rattus norvegicus [12] = assay: Tested for the tissue distribution of Br activity at 60 min in blood following intravenous injection in rat at the dose of 0.2 mg/kg; type: ADME, organism-based; conditions: in vivo, 1 h; in short: as §1
Rattus norvegicus [13] = assay: Tested for the tissue distribution of Br activity at 120 min in blood following intravenous injection in rat at the dose of 0.2 mg/kg; type: ADME, organism-based; conditions: in vivo, 2 h; in short: as §1
Rattus norvegicus [14] = assay: Tested for the tissue distribution of Br activity at 30 min in blood following intravenous injection in rat at the dose of 0.2 mg/kg; type: ADME, organism-based; conditions: in vivo, 0.5 h; in short: as §1
Rattus norvegicus [15] = assay: Tested for the tissue distribution of Br activity at 30 min in kidney following intravenous injection in rat at the dose of 0.2 mg/kg; type: ADME, organism-based; conditions: in vivo, 0.5 h; in short: as §1
Rattus norvegicus [16] = assay: Tested for the tissue distribution of Br activity at 45 min in liver following intravenous injection in rat at the dose of 0.2 mg/kg; type: ADME, organism-based; conditions: in vivo, 0.75 h; in short: as §1
Rattus norvegicus [17] = assay: Tested for the tissue distribution of Br activity at 120 min in liver following intravenous injection in rat at the dose of 0.2 mg/kg; type: ADME, organism-based; conditions: in vivo, 2 h; in short: as §1
Rattus norvegicus [18] = assay: Tested for the tissue distribution of Br activity at 15 min in brain following intravenous injection in rat at the dose of 0.2 mg/kg; type: ADME, organism-based; conditions: in vivo, 0.25 h; in short: as §1
Rattus norvegicus [19] = assay: Tested for the tissue distribution of Br activity at 15 min in liver following intravenous injection in rat at the dose of 0.2 mg/kg; type: ADME, organism-based; conditions: in vivo, 0.25 h; in short: as §1
Rattus norvegicus [20] = assay: Tested for the tissue distribution of Br activity at 45 min in blood following intravenous injection in rat at the dose of 0.2 mg/kg; type: ADME, organism-based; conditions: in vivo, 0.75 h; in short: as §1
Rattus norvegicus [21] = assay: Tested for the tissue distribution of Br activity at 60 min in lung following intravenous injection in rat at the dose of 0.2 mg/kg; type: ADME, organism-based; conditions: in vivo, 1 h; in short: as §1
Rattus norvegicus [22] = assay: Tested for the tissue distribution of Br activity at 120 min in lung following intravenous injection in rat at the dose of 0.2 mg/kg; type: ADME, organism-based; conditions: in vivo, 2 h; in short: as §1
Rattus norvegicus [23] = assay: Tested for the tissue distribution of Br activity at 30 min in brain following intravenous injection in rat at the dose of 0.2 mg/kg; type: ADME, organism-based; conditions: in vivo, 0.5 h; in short: as §1
Rattus norvegicus [24] = assay: Tested for the tissue distribution of Br activity at 120 min in brain following intravenous injection in rat at the dose of 0.2 mg/kg; type: ADME, organism-based; conditions: in vivo, 2 h; in short: as §1
Rattus norvegicus [25] = assay: Tested for the tissue distribution of Br activity at 30 min in lung following intravenous injection in rat at the dose of 0.2 mg/kg; type: ADME, organism-based; conditions: in vivo, 0.5 h; in short: as §1

Q: With `O=C(CCCN1CCC(O)(c2ccc(Br)cc2)CC1)c1ccc(F)cc1` [BROMPERIDOL] as the compound, how does the Dose/g (Rattus norvegicus [1]) read?
A: Its Dose/g is 0.93%.

Q: What about the Dose/g (Rattus norvegicus [2]) of the same compound?
A: Its Dose/g is 5.07%.

Q: And the Dose/g (Rattus norvegicus [3])?
A: The Dose/g was 2.75%.

Q: What about the Dose/g (Rattus norvegicus [4]) of the same compound?
A: The Dose/g was 0.15%.

Q: And the Dose/g (Rattus norvegicus [5])?
A: Its Dose/g is 1.58%.

Q: What about the Dose/g (Rattus norvegicus [6]) of the same compound?
A: Its Dose/g is 0.41%.

Q: What about the Dose/g (Rattus norvegicus [7]) of the same compound?
A: The Dose/g was 0.61%.

Q: And the Dose/g (Rattus norvegicus [8])?
A: Its Dose/g is 0.32%.

Q: And the Dose/g (Rattus norvegicus [9])?
A: The Dose/g was 1.63%.

Q: What about the Dose/g (Rattus norvegicus [10]) of the same compound?
A: The Dose/g was 1.03%.

Q: What about the Dose/g (Rattus norvegicus [11]) of the same compound?
A: Its Dose/g is 1.66%.

Q: And the Dose/g (Rattus norvegicus [12])?
A: Its Dose/g is 0.14%.

Q: And the Dose/g (Rattus norvegicus [13])?
A: The Dose/g was 0.12%.

Q: And the Dose/g (Rattus norvegicus [14])?
A: The Dose/g was 0.14%.

Q: And the Dose/g (Rattus norvegicus [15])?
A: Its Dose/g is 1.2%.

Q: What about the Dose/g (Rattus norvegicus [16]) of the same compound?
A: Its Dose/g is 1.7%.

Q: And the Dose/g (Rattus norvegicus [17])?
A: The Dose/g was 1.44%.

Q: And the Dose/g (Rattus norvegicus [18])?
A: Its Dose/g is 0.58%.

Q: What about the Dose/g (Rattus norvegicus [19]) of the same compound?
A: The Dose/g was 1.53%.

Q: What about the Dose/g (Rattus norvegicus [20]) of the same compound?
A: Its Dose/g is 0.14%.

Q: And the Dose/g (Rattus norvegicus [21])?
A: Its Dose/g is 2.25%.

Q: And the Dose/g (Rattus norvegicus [22])?
A: Its Dose/g is 1.23%.

Q: What about the Dose/g (Rattus norvegicus [23]) of the same compound?
A: The Dose/g was 0.41%.

Q: And the Dose/g (Rattus norvegicus [24])?
A: The Dose/g was 0.2%.

Q: What about the Dose/g (Rattus norvegicus [25]) of the same compound?
A: The Dose/g was 3.17%.
